Data taken from ChEMBL document CHEMBL5608214, “Novel tetrasubstituted 5-Arylamino pyrazoles able to interfere with angiogenesis and Ca2+ mobilization” (Eur J Med Chem, 2024).
Active and inactive are the calls of the source. The rule behind the calls is not given here.

Legend:
MCF7 = assay: Antiproliferative activity against human MCF7 cells assessed as cell growth at 10 uM incubated for 48 hrs by MTT assay relative to control; type: functional; conditions: read-out: Activity
Summary of the method: (§1)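 Cells in DMEM with 10 % FBS, 2 mM glutamine and pen-strep, 37 °C, 5 % CO₂, plated to reach 80–90 % confluence at endpoint. At 16 h, compounds were added from a 10 mM DMSO stock to 10 μM final. After 48 h, MTT (2 mg/mL in PBS) was added for 4 h, formazan dissolved in DMSO, and OD read at 570 nm. Results are % of solvent control; three runs, six replicates each, mean ± SD.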

MDA-MB-231 = assay: Antiproliferative activity against human MDA-MB-231 cells assessed as cell growth at 10 uM incubated for 48 hrs by MTT assay relative to control; type: functional; conditions: read-out: Activity; summary of the method: as §1
[1] = Antiproliferative activity against human GM06114 cells assessed as cell growth at 10 uM incubated for 48 hrs by MTT assay relative to control; type: toxicity, cell-based; conditions: read-out: Activity; summary of the method: as §1
SK-MEL-28 = assay: Antiproliferative activity against human SK-MEL-28 cells assessed as cell growth at 10 uM incubated for 48 hrs by MTT assay relative to control; type: functional; conditions: read-out: Activity; summary of the method: as §1
HeLa = assay: Antiproliferative activity against human HeLa cells assessed as cell growth at 10 uM incubated for 48 hrs by MTT assay relative to control; type: functional; conditions: read-out: Activity; summary of the method: as §1
[2] = Antiproliferative activity against human HUVEC cells assessed as cell growth at 10 uM incubated for 48 hrs by MTT assay relative to control; type: toxicity, cell-based; conditions: read-out: Activity; summary of the method: as §1
HepG2 = assay: Antiproliferative activity against human HepG2 cells assessed as cell growth at 10 uM incubated for 48 hrs by MTT assay relative to control; type: functional; conditions: read-out: Activity; summary of the method: as §1
SK-BR-3 = assay: Antiproliferative activity against human SK-BR-3 cells assessed as cell growth at 10 uM incubated for 48 hrs by MTT assay relative to control; type: functional; conditions: read-out: Activity; summary of the method: as §1
A549 = assay: Antiproliferative activity against human A549 cells assessed as cell growth at 10 uM incubated for 48 hrs by MTT assay relative to control; type: functional; conditions: read-out: Activity; summary of the method: as §1
SK-OV-3 = assay: Antiproliferative activity against human SK-OV-3 cells assessed as cell growth at 10 uM incubated for 48 hrs by MTT assay relative to control; type: functional; conditions: read-out: Activity; summary of the method: as §1
HUVEC [3] = assay: Anti-angiogenetic activity in human HUVEC cells assessed as number of tube branching points at 10 uM incubated for 12 hrs by microscopy; type: functional
Summary of the method: (§2)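 HUVEC seeded at 2 × 10⁴ cells/well onto gelled Matrigel (mixed 1:1 with EGM-2, set 30 min at 37 °C). Cells were exposed to test agents at 10 μM for 12 h with no stimulus; untreated wells served as control. Tube long axis and branching points were counted in 10 random fields per well at 10× (Angiogenesis Analyzer), giving mean tube length per well. Mean of at least three independent experiments.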

HUVEC [4] = assay: Anti-angiogenetic activity in human HUVEC cells assessed as reduction in tube length at 10 uM incubated for 12 hrs by microscopy; type: functional, cell-based; summary of the method: as §2
HUVEC [5] = assay: Anti-angiogenetic activity in human HUVEC cells assessed as relative tube length at 10 uM incubated for 12 hrs by microscopy; type: functional; summary of the method: as §2
HUVEC [6] = assay: Anti-angiogenetic activity in human HUVEC cells assessed as reduction in tube branching at 10 uM incubated for 12 hrs by microscopy; type: functional, cell-based; summary of the method: as §2
[7] = Effect on intracellular calcium signaling in human HUVEC cells assessed as inhibition of calcium mobilization by measuring fluorescence intensity at 10 uM incubated for 1 hr by Fluo-4 a.m. cytofluorimetric assay relative to control; type: functional; set-up: scale not given: the % may be the effect or the level left
Summary of the method: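 Trypsinized HUVEC at 5 × 10⁵/ml were treated with compounds at 10 μM in PBS for 1 h at room temperature, washed, then loaded with 2.5 μM Fluo-4 AM (0.06 % DMSO final) for 45 min at 37 °C. Fluorescence was read by flow cytometry with a 530/30 filter. Ionomycin served as positive control and EDTA (added 15 min before) as negative control. n = 3, mean ± SD.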

HUVEC [8] = assay: Inhibition of cell invasion in human HUVEC cells assessed as number of cells at 10 uM incubated for 24 hrs by transwell assay; type: functional
Summary of the method: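 Transwell inserts with 8.0 pore size were coated with Matrigel 1:3 in serum-free medium. HUVEC (2 × 10⁴/insert) went in serum-free medium in the upper chamber, with treatments (10 μM) in growth medium below, for 24 h at 37 °C. Filters were fixed in 4 % paraformaldehyde then methanol and stained with 0.5 % crystal violet. Cells on the lower surface were counted in ten random fields at 10×. n = 3.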

HUVEC [9] = assay: Effect on conformation of actin filament organization in human HUVEC cells at 10 uM treated for 24 hrs by immunofluorescence assay; type: functional, cell-based
Summary of the method: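 HUVEC were left untreated or treated 24 h at 10 μM final. Cells were then fixed on coverslips in 4 % paraformaldehyde, permeabilized with 0.2 % Triton X-100 and blocked with 20 % goat serum. F-actin was stained with FITC-phalloidin (5 µg/ml, 2 h, room temperature, dark) and nuclei with Hoechst 33342. Cells were imaged by confocal microscopy.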

Compound	growth at 10 µM (MCF7)	growth at 10 µM (MDA-MB-231)	viability at 48 h, 10 µM [1]	growth at 10 µM (SK-MEL-28)	growth at 10 µM (HeLa)	viability at 48 h, 10 µM [2]	growth at 10 µM (HepG2)	growth at 10 µM (SK-BR-3)	growth at 10 µM (A549)	growth at 10 µM (SK-OV-3)	Activity (HUVEC [3])	Activity (HUVEC [4])	Activity (HUVEC [5])	Activity (HUVEC [6])	Activity [7]	Activity (HUVEC [8])	Activity (HUVEC [9])
CCOC(=O)c1c(Nc2cccc(C(F)(F)F)c2)nn(CC(O)c2ccccc2)c1N (stereo not drawn)	99%	162%	80%	124%	107%	92%	131%	122%	88%	108%	–	–	–	–	–	–	–
CCCC(O)Cn1nc(Nc2cccc(C(F)(F)F)c2)c(C(=O)OCC)c1N (stereo not drawn)	80%	109%	71%	113%	77%	100%	69%	118%	66%	102%	–	–	–	–	–	–	–
CCCC(O)Cn1nc(Nc2ccccc2Cl)c(C(=O)OCC)c1N (stereo not drawn)	110%	107%	85%	132%	116%	95%	119%	121%	106%	102%	–	–	–	–	–	–	–
CCOC(=O)c1c(Nc2cccc3ccccc23)nn(CC(O)c2ccccc2)c1N (stereo not drawn)	97%	149%	81%	141%	104%	98%	118%	118%	88%	116%	<15	Active	<20	Active	–	–	–
CCCC(O)Cn1nc(Nc2ccc(OC)cc2)c(C(=O)OCC)c1N (stereo not drawn)	109%	143%	75%	120%	111%	95%	110%	106%	98%	110%	–	Active	–	Active	–	–	–
CCCC(O)Cn1nc(Nc2ccc(C)cc2)c(C(=O)OCC)c1N (stereo not drawn)	111%	158%	72%	137%	109%	96%	119%	123%	92%	119%	<15	Active	<20	Active	–	–	–
CCOC(=O)c1c(Nc2cccc(Cl)c2)nn(CC(O)c2ccccc2)c1N (stereo not drawn)	101%	135%	65%	144%	113%	93%	113%	120%	88%	100%	–	Active	–	Active	–	–	–
CCCC(O)Cn1nc(Nc2ccc(Cl)c(Cl)c2)c(C(=O)OCC)c1N (stereo not drawn)	107%	176%	87%	137%	119%	93%	116%	127%	94%	116%	–	Active	–	Active	–	–	–
CCOC(=O)c1c(Nc2ccc(C)cc2)nn(CC(O)c2ccccc2)c1N (stereo not drawn)	–	–	–	–	–	–	–	–	–	–	17	–	48	–	–	–	–
CCOC(=O)c1c(Nc2ccccc2Cl)nn(CC(O)c2ccccc2)c1N (stereo not drawn)	112%	115%	63%	136%	98%	93%	111%	117%	72%	100%	–	–	–	–	–	–	–
CCCC(O)Cn1ncc(C(=O)OCC)c1NC(=O)Nc1cccc(C(F)(F)F)c1 (stereo not drawn)	–	–	–	–	–	–	–	–	–	–	19	–	21	–	20%	383	Active
CCOC(=O)c1c(Nc2ccc(OC)cc2)nn(CC(O)c2ccccc2)c1N (stereo not drawn)	98%	147%	70%	134%	111%	99%	115%	115%	100%	102%	–	–	–	–	–	–	–
CCCC(O)Cn1nc(Nc2cccc3ccccc23)c(C(=O)OCC)c1N (stereo not drawn)	109%	106%	104%	103%	82%	94%	104%	110%	86%	108%	<15	–	<20	–	–	–	–
CCOC(=O)c1c(Nc2ccc(Cl)c(Cl)c2)nn(CC(O)c2ccccc2)c1N (stereo not drawn)	88%	144%	77%	135%	74%	93%	100%	111%	70%	111%	–	–	–	–	–	–	–
